Activity calls are given as the source filed them. The rule behind the calls is not given here.
Key:
UMUC3 [1] = test: Antiproliferative activity against human UM-UC-3 cells assessed as reduction in cell viability incubated for 72 hrs by MTT assay; type: functional, cell-based; settings: UMUC3, 72 h
Outline: (§1)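 Cells were seeded at 6.0×10³ per well and left 12 h, then treated in triplicate for 72 h. Ranges were 0–8 μM for UMUC3, T24, A2780 and HCT116, and 0–4 μM for A549. MTT (2 mg/mL) replaced the medium for 6 h at 37 °C, followed by DMSO solubilization and OD 490 nm. IC50 was taken as the mean of triplicate measurements. Cells were kept at 37 °C, 5% CO₂.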

T-24 [2] = test: Antiproliferative activity against human T24 cells assessed as reduction in cell viability incubated for 72 hrs by MTT assay; type: functional, cell-based; settings: T-24, 72 h
A2780 [3] = test: Antiproliferative activity against human A2780 cells assessed as reduction in cell viability incubated for 72 hrs by MTT assay; type: functional, cell-based; settings: A2780, 72 h; outline: as §1
A549 [4] = test: Antiproliferative activity against human A549 cells assessed as reduction in cell viability incubated for 72 hrs by MTT assay; type: functional, cell-based; settings: A549, 72 h; outline: as §1
HCT-116 [5] = test: Antiproliferative activity against human HCT116 cells assessed as reduction in cell viability incubated for 72 hrs by MTT assay; type: functional, cell-based; settings: HCT-116, 72 h
HUVEC = test: Cytotoxicity against human HUVEC cells assessed as reduction in cell viability incubated for 72 hrs by MTT assay; type: cell-based
Outline: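 HUVEC were treated at 0–8 μM for 72 h, and viability was read from concentration-response curves. Values are the average of 3 independent experiments.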

UMUC3 [6] = test: Inhibition of colony formation in human UM-UC-3 cells at 2 uM incubated for 6 to 8 days by crystal violet staining based assay; type: functional, cell-based
Outline: (§2)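 Colony formation: 8.0×10³ cells per well were seeded, and treatment began after 24 h, in triplicate, for 6–8 days. Ranges were 0–8 μM for UMUC3, T24 and HCT116, 0–4 μM for A2780, and 0–2 μM for A549. Cells were fixed in 10% formaldehyde and stained with 0.1% crystal violet. Colonies were counted, and absorbance was read at 490 nm. Data are the mean of 3 independent experiments.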

T-24 [7] = test: Inhibition of colony formation in human T24 cells at 2 uM incubated for 6 to 8 days by crystal violet staining based assay; type: functional, cell-based; outline: as §2
A2780 [8] = test: Inhibition of colony formation in human A2780 cells at 2 uM incubated for 6 to 8 days by crystal violet staining based assay; type: functional, cell-based; outline: as §2
HCT-116 [9] = test: Inhibition of colony formation in human HCT116 cells at 2 uM incubated for 6 to 8 days by crystal violet staining based assay; type: functional, cell-based; outline: as §2
A549 [10] = test: Inhibition of colony formation in human A549 cells at 2 uM incubated for 6 to 8 days by crystal violet staining based assay relative to control; type: functional; outline: as §2
UMUC3 [11] = test: Inhibition of cell migration in human UM-UC-3 cells at 3 uM incubated for 24 and 48 hrs by cellular scratch assay based microscopic analysis; type: functional
Outline: (§3)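 Scratch wound assay. Cells were grown to confluence and scratched with a 10 μL tip, then washed twice with PBS. Compound was added in serum-free medium: 3 μM for UMUC3 and T24, 2 μM for A549. Gaps were photographed at 0, 24 and 48 h, and wound closure distance was measured. Three independent repeats were run.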

T-24 [12] = test: Inhibition of cell migration in human T24 cells at 3 uM incubated for 24 and 48 hrs by cellular scratch assay based microscopic analysis; type: functional; outline: as §3
A549 [13] = test: Inhibition of cell migration in human A549 cells at 2 uM incubated for 24 and 48 hrs by cellular scratch assay based microscopic analysis; type: functional; outline: as §3
[14] = biological target: T1, AMP-activated protein kinase, AMPK (Homo sapiens) (UniProt P54646+O43741+P54619+Q9UGJ0+Q9Y478+Q13131+Q9UGI9); test: Activation of AMPK in human UM-UC-3 cells assessed as increase in AMPK phosphorylation at 2 uM measured upto 12 hrs by Western blot analysis; type: cell-based
Outline: (§4)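 Western blot of bladder cancer cells treated at 2 μM over a 0–12 h time course; separately, a 0–2 μM series was run for 12 h. Lysates were resolved by 8% or 10% SDS-PAGE, transferred to PVDF, and blocked in 5% milk/TBST for 1 h. Primary antibodies were applied overnight at 4 °C and secondaries for 1 h. Phospho- and total AMPK, mTOR, p70S6K and 4EBP1 were probed. Band density was normalized to β-actin, and the mean of 3 independent experiments is reported.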

[15] = biological target: T1, AMP-activated protein kinase, AMPK (Homo sapiens); test: Activation of AMPK in human T24 cells assessed as increase in AMPK phosphorylation at 2 uM measured upto 12 hrs by Western blot analysis; type: cell-based; settings: T-24; outline: as §4
[16] = biological target: T1, AMP-activated protein kinase, AMPK (Homo sapiens); test: Activation of AMPK in human UM-UC-3 cells assessed as decrease in mTOR phosphorylation at 2 uM measured upto 12 hrs by Western blot analysis; type: cell-based; outline: as §4
[17] = biological target: T1, AMP-activated protein kinase, AMPK (Homo sapiens); test: Activation of AMPK in human UM-UC-3 cells assessed as decrease in 4EBP1 phosphorylation at 2 uM measured upto 12 hrs by Western blot analysis; type: cell-based; outline: as §4
[18] = biological target: T1, AMP-activated protein kinase, AMPK (Homo sapiens); test: Activation of AMPK in human UM-UC-3 cells assessed as decrease in p70S6K phosphorylation at 2 uM measured upto 12 hrs by Western blot analysis; type: cell-based; outline: as §4
[19] = biological target: T1, AMP-activated protein kinase, AMPK (Homo sapiens); test: Activation of AMPK in human T24 cells assessed as decrease in mTOR phosphorylation at 2 uM measured upto 12 hrs by Western blot analysis; type: cell-based; settings: T-24; outline: as §4
[20] = biological target: T1, AMP-activated protein kinase, AMPK (Homo sapiens); test: Activation of AMPK in human T24 cells assessed as decrease in 4EBP1 phosphorylation at 2 uM measured upto 12 hrs by Western blot analysis; type: cell-based; settings: T-24; outline: as §4
[21] = biological target: T1, AMP-activated protein kinase, AMPK (Homo sapiens); test: Activation of AMPK in human T24 cells assessed as decrease in p70S6K phosphorylation at 2 uM measured upto 12 hrs by Western blot analysis; type: cell-based; settings: T-24; outline: as §4

Row | Compound | IC50 (UMUC3 [1]) | IC50 (T-24 [2]) | IC50 (A2780 [3]) | IC50 (A549 [4]) | IC50 (HCT-116 [5]) | other results
1 | CC(C)NC(=N)NC(=N)Nc1ccc(C(F)(F)F)cc1 | 5.2 µM | 4.8 µM | 3.2 µM | 3.6 µM | 4.8 µM | 
2 | CC(C)CNC(=N)NC(=N)Nc1ccc(C(F)(F)F)cc1 | 2 µM | 3.1 µM | 2.1 µM | 1.3 µM | 3.5 µM | IC50 (HUVEC): 8.5 µM; inhibition (UMUC3 [6]): Active; inhibition (T-24 [7]): Active; inhibition (A2780 [8]): Active; inhibition (HCT-116 [9]): Active; inhibition at 2 µM (A549 [10]): 100%; inhibition (UMUC3 [11]): Active; inhibition (T-24 [12]): Active; inhibition (A549 [13]): Active; Activity [14]: Active; Activity [15]: Active; Activity [16]: Active; Activity [17]: Active; Activity [18]: Active; Activity [19]: Active; Activity [20]: Active; Activity [21]: Active
3 | CC(C)CNC(=N)NC(=N)Nc1ccc(F)c(F)c1 | 7.1 µM | 42.9 µM | 6.7 µM | 2.4 µM | 29.7 µM | 
4 | CCCCCCCNC(=N)NC(=N)Nc1ccc(F)c(F)c1 | 2.1 µM | 4.3 µM | 1.5 µM | 1.5 µM | 1.8 µM | IC50 (HUVEC): 6.4 µM; inhibition (UMUC3 [6]): Active; inhibition (T-24 [7]): Active; inhibition (A2780 [8]): Active; inhibition (HCT-116 [9]): Active; inhibition at 2 µM (A549 [10]): 100%; inhibition (UMUC3 [11]): Active; inhibition (T-24 [12]): Active; inhibition (A549 [13]): Active
5 | CCN(CC)C(=N)NC(=N)Nc1ccc(F)c(F)c1 | 22.1 µM | 44.8 µM | 20.4 µM | 7.8 µM | 39.4 µM | 
6 | N=C(NC(=N)NC1CCCC1)Nc1ccc(F)c(F)c1 | 7.2 µM | 24.9 µM | 9.3 µM | 3.5 µM | 16.8 µM | 
7 | CC(C)NC(=N)NC(=N)Nc1ccc(F)c(F)c1 | 25 µM | 45 µM | 26 µM | 5.2 µM | > 50 µM | 
8 | CC(C)NC(=N)NC(=N)Nc1ccc(F)cc1 | > 50 µM | > 50 µM | 28 µM | 7.5 µM | > 50 µM | 
9 | N=C(NC(=N)NC1CCCC1)Nc1ccc(F)cc1F | 18.4 µM | 37.8 µM | 14.7 µM | 4 µM | 29.5 µM | 
10 | CCN(C)C(=N)NC(=N)Nc1ccc(C(F)(F)F)cc1 | 6.9 µM | 5.7 µM | 5.1 µM | 4.1 µM | 4 µM | 
11 | N=C(NC(=N)NC1CCCC1)Nc1ccc(C(F)(F)F)cc1 | 3.3 µM | 3.7 µM | 2.5 µM | 1.8 µM | 3.8 µM | IC50 (HUVEC): 7.3 µM; inhibition (UMUC3 [6]): Active; inhibition (T-24 [7]): Active; inhibition (A2780 [8]): Active; inhibition (HCT-116 [9]): Active; inhibition at 2 µM (A549 [10]): 100%; inhibition (UMUC3 [11]): Active; inhibition (T-24 [12]): Active; inhibition (A549 [13]): Active
12 | CC(C)NC(=N)NC(=N)Nc1ccc(Cl)cc1 [PROGUANIL] | 16.3 µM | 18.4 µM | 13 µM | 3.8 µM | 8.4 µM | inhibition (UMUC3 [6]): Active; inhibition (T-24 [7]): Active; inhibition (A2780 [8]): Active; inhibition (HCT-116 [9]): Active; inhibition (UMUC3 [11]): inactive; inhibition (T-24 [12]): inactive; inhibition (A549 [13]): inactive; Activity [14]: inactive; Activity [15]: inactive; Activity [16]: Active; Activity [17]: Active; Activity [18]: Active; Activity [19]: Active; Activity [20]: Active; Activity [21]: Active
13 | CC(C)CNC(=N)NC(=N)Nc1ccc(F)cc1F | 17.3 µM | 40.8 µM | 19.8 µM | 3.6 µM | 21.1 µM | 
14 | CCN(CC)C(=N)NC(=N)Nc1ccc(C(F)(F)F)cc1 | 4.9 µM | 6.2 µM | 3.8 µM | 3.7 µM | 4.3 µM | 

— ChEMBL document CHEMBL4610016, “Synthesis, biological evaluation and anti-proliferative mechanism of fluorine-containing proguanil derivatives” (Bioorg Med Chem, 2020)
